Source: ChEMBL document CHEMBL5252639, “Exploration of cytotoxic potential and tubulin polymerization inhibition activity of cis-stilbene-1,2,3-triazole congeners” (RSC Med Chem, 2023)
The source made the active and inactive calls. The calls are words filed in the database; no cut-off is given here.

Tests used:
HCT-116 [1] = test: Induction of apoptosis in human HCT-116 cells assessed as late apoptotic cells at 3.25 uM measured after 24 hrs by Annexin V-FITC/propidium iodide staining based flow cytometry (reference value: 0.00%); format: functional
HCT-116 [2] = test: Induction of apoptosis in human HCT-116 cells assessed as late apoptotic cells at 6.50 uM measured after 24 hrs by Annexin V-FITC/propidium iodide staining based flow cytometry (reference value: 0.00%); format: functional; settings: dose 6.5 µM
Tubulin = test: Inhibition of tubulin polymerization in human HCT-116 cells; format: cell-based
HCT-116 [3] = test: Induction of apoptosis in human HCT-116 cells assessed as viable cells at 1.62 uM measured after 24 hrs by Annexin V-FITC/propidium iodide staining based flow cytometry (reference value: 99.71%); format: functional; settings: read-out: Activity
HCT-116 [4] = test: Induction of cell cycle arrest in human HCT-116 cells assessed as accumulation of cells at G0/G1 phase at 3.25 uM measured after 24 hrs by PI staining based flow cytometry analysis relative to control (reference value: 70.34%)
HCT-116 [5] = test: Induction of apoptosis in human HCT-116 cells assessed as cell fragmentation measured for 24 hrs by DAPI staining based microscopic analysis; format: functional; settings: dose 1.62-6.5 µM
Procedure, shortened: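 Cells were seeded at 1×10^6 cells/well in 24-well plates and cultured 24 h. […] After PBS washing they were fixed in 4% paraformaldehyde for 30 min, permeabilized with 0.1% Triton X for 15 min, and stained with 1 µM DAPI for 15 min. Imaging used fluorescence microscopy (ex 350/em 460 nm) at 20X.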

HCT-116 [6] = test: Induction of cell cycle arrest in human HCT-116 cells assessed as accumulation of cells at G2/M phase at 1.62 uM measured after 24 hrs by PI staining based flow cytometry analysis relative to control (reference value: 15.61%)
HCT-116 [7] = test: Induction of cell cycle arrest in human HCT-116 cells assessed as accumulation of cells at G0/G1 phase at 1.62 uM measured after 24 hrs by PI staining based flow cytometry analysis relative to control (reference value: 70.34%)
HCT-116 [8] = test: Induction of apoptosis in human HCT-116 cells assessed as viable cells at 3.25 uM measured after 24 hrs by Annexin V-FITC/propidium iodide staining based flow cytometry (reference value: 99.71%); format: functional; settings: read-out: Activity
Tubulin (Homo sapiens) [9] = biological target: T1, Tubulin (Homo sapiens) (UniProt P68371+Q9H4B7+P0DPH7+P68366+Q13509+Q71U36+P04350+Q3ZCM7+P07437+P68363+Q9BQE3+Q6PEY2+Q13885+Q9BVA1+Q9BUF5); test: Inhibition of tubulin polymerization in human HCT-116 cells at 3.25 uM measured after 1 hr relative to control; format: cell-based
HCT-116 [10] = test: Induction of apoptosis in human HCT-116 cells assessed as micronuclei formation at 3.25 to 6.50 uM measured for 24 hrs by AO/EB staining based microscopic analysis; format: functional, cell-based; settings: dose 3.25-6.5 µM
Procedure, shortened: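 Media removed; acridine orange and ethidium bromide (10 µg/ml, equal volumes) added in 1 mL PBS. Imaged immediately by fluorescence microscopy (excitation 488 nm, emission 550 nm) at 20X.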

HCT-116 [11] = test: Induction of apoptosis in human HCT-116 cells assessed as necrotic cells at 1.62 uM measured after 24 hrs by Annexin V-FITC/propidium iodide staining based flow cytometry (reference value: 0.00%); format: functional
HCT-116 [12] = test: Induction of apoptosis in human HCT-116 cells assessed as necrotic cells at 6.50 uM measured after 24 hrs by Annexin V-FITC/propidium iodide staining based flow cytometry (reference value: 0.00%); format: functional; settings: dose 6.5 µM
HCT-116 [13] = test: Induction of apoptosis in human HCT-116 cells assessed as viable cells at 6.50 uM measured after 24 hrs by Annexin V-FITC/propidium iodide staining based flow cytometry (reference value: 99.71%); format: functional; settings: read-out: Activity
HCT-116 [14] = test: Induction of apoptosis in human HCT-116 cells assessed as early apoptotic cells at 3.25 uM measured after 24 hrs by Annexin V-FITC/propidium iodide staining based flow cytometry (reference value: 0.28%); format: functional
HCT-116 [15] = test: Induction of cell cycle arrest in human HCT-116 cells assessed as accumulation of cells at S phase at 6.50 uM measured after 48 hrs by PI staining based flow cytometry analysis relative to control (reference value: 5.55%); format: functional; settings: dose 6.5 µM
Tubulin (Homo sapiens) [16] = biological target: T1, Tubulin (Homo sapiens); test: Inhibition of tubulin polymerization in human HCT-116 cells at 1.62 uM measured after 1 hr relative to control; format: cell-based
A549 = test: Cytotoxicity against human A549 cells assessed as inhibition of cell growth measured for 24 hrs by MTT assay; format: functional, cell-based; settings: A549, 24 h
Procedure, shortened: (§1)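 Cells were kept at 37 °C with 5% CO2 in suitable medium with 10% FBS and 1% antibiotic-antimycotic, and passaged at 80-90% confluency using 0.25% trypsin/1 mM EDTA. They were seeded at 1×10^3–4×10^3 cells/well and attached overnight. Compounds came from 10 mM DMSO stocks diluted in medium and were applied for 24 h. MTT (0.5 mg/mL) was added for 4 h at 37 °C, formazan was dissolved in DMSO, and absorbance was read at 570 nm.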

HCT-116 [17] = test: Induction of morphological change in human HCT-116 cells assessed as cell detachment incubated for 24 hrs by phase contrast microscopic analysis; format: functional, cell-based
Procedure, shortened: (§2)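 HCT-116 plated at 1 × 10^6 cells/mL in RPMI + 10% FBS and allowed to adhere 24 h at 37 °C, 5% CO2. […] After 24 h, morphology imaged by phase-contrast microscopy at 20X.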

BT-474 = test: Cytotoxicity against human BT-474 cells assessed as inhibition of cell growth measured for 24 hrs by MTT assay; format: functional, cell-based; settings: BT-474, 24 h; procedure, shortened: as §1
HCT-116 [18] = test: Induction of apoptosis in human HCT-116 cells assessed as formation of membrane blebs at 1.62 uM measured for 24 hrs by AO/EB staining based microscopic analysis; format: functional, cell-based
HCT-116 [19] = test: Induction of cell cycle arrest in human HCT-116 cells assessed as accumulation of cells at G0/G1 phase at 6.50 uM measured after 48 hrs by PI staining based flow cytometry analysis relative to control (reference value: 70.34%); format: functional; settings: dose 6.5 µM
HCT-116 [20] = test: Induction of apoptosis in human HCT-116 cells assessed as late apoptotic cells at 1.62 uM measured after 24 hrs by Annexin V-FITC/propidium iodide staining based flow cytometry (reference value: 0.00%); format: functional
HCT-116 [21] = test: Induction of morphological change in human HCT-116 cells assessed as cell rounding incubated for 24 hrs by phase contrast microscopic analysis; format: functional, cell-based; settings: dose 1.62-6.5 µM; procedure, shortened: as §2
B16-F10 = test: Cytotoxicity against mouse B16-F10 cells assessed as inhibition of cell growth measured for 24 hrs by MTT assay; format: functional, cell-based; settings: B16-F10, 24 h; procedure, shortened: as §1
HCT-116 [22] = test: Induction of apoptosis in human HCT-116 cells assessed as early apoptotic cells at 1.62 uM measured after 24 hrs by Annexin V-FITC/propidium iodide staining based flow cytometry (reference value: 0.28%); format: functional
Tubulin (Homo sapiens) [23] = biological target: T1, Tubulin (Homo sapiens); test: Inhibition of tubulin polymerization in human HCT-116 cells at 6.50 uM measured after 1 hr relative to control; format: cell-based; settings: dose 6.5 µM

## COc1ccc(/C=C(/C(=O)OCc2cn(Cc3cc(F)ccc3F)nn2)c2ccc(OC)c(OC)c2)cc1OC
HCT-116 [1]
  Activity: 25.22%
HCT-116 [2]
  Activity: 49.32%
Tubulin
  IC50: 4.51 µM
HCT-116 [3]
  viability at 1.62 µM: 81.7%
HCT-116 [4]
  Activity: 50.62%
HCT-116 [5]
  Activity: Dose-Dependent Effect
HCT-116 [6]
  Activity: 22.06%
HCT-116 [7]
  Activity: 70.12%
HCT-116 [8]
  viability at 3.25 µM: 44.6%
Tubulin (Homo sapiens) [9]
  inhibition: 36.5%
HCT-116 [10]
  Activity: Active
HCT-116 [11]
  Activity: 0.52%
HCT-116 [12]
  Activity: 12.94%
HCT-116 [13]
  viability at 6.5 µM: 27.5%
HCT-116 [14]
  Activity: 13.51%
HCT-116 [15]
  Activity: 12.73%
Tubulin (Homo sapiens) [16]
  inhibition: 33.4%
A549
  IC50: 11.3 µM
HCT-116 [17]
  Activity: Dose-Dependent Effect
BT-474
  IC50: 12.9 µM
HCT-116 [18]
  Activity: Active
HCT-116 [19]
  Activity: 38.48%
HCT-116 [20]
  Activity: 0.16%
HCT-116 [21]
  Activity: Dose-Dependent Effect
B16-F10
  IC50: 15.1 µM
HCT-116 [22]
  Activity: 18.1%
Tubulin (Homo sapiens) [23]
  inhibition: 65.2%
